PAD4 inh: inhibitors of human PAD4 | recombinant PAD4, RCA probe fluorescence polarization | inhibition, % at 6.36 µM | hit rate 0.41% among 330,000 | AID 485272;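 active = percent inhibition above a cutoff equal to the mean of all tested compounds plus 3 SD, cut at about 15% in these data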;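 note: 0% = PAD4 with RCA probe and DMSO and 100% = probe without PAD4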
Target sequence (Q9UM07 whole entry, looked up): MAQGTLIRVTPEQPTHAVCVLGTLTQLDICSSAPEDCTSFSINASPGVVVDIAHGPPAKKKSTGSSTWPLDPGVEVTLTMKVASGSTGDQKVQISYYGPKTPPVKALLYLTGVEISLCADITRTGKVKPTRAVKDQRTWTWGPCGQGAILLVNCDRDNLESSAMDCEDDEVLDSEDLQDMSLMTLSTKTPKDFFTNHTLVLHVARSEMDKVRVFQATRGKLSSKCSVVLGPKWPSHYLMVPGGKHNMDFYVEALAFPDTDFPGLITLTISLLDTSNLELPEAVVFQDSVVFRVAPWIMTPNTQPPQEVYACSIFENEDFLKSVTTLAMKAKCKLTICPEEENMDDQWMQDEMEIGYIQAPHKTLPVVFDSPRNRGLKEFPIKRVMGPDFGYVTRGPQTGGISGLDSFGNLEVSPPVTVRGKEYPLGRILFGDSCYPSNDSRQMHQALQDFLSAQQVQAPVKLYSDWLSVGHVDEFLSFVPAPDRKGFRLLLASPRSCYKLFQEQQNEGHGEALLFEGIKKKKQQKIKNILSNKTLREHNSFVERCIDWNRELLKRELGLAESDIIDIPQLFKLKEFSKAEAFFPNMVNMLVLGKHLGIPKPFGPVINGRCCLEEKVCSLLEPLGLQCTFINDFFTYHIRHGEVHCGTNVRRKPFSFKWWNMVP
UCH37 inh: inhibitors of human deubiquitinating enzyme UCH37. inhibition, % (concentration not given with the values). AID 588478. purified proteasome/UCH37, Ub-AMC cleavage fluorescence. hit rate 0.33% among 330,000;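 active = mean inhibition over replicate wells above about 20%, limit read from the data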;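 note: 0% = compound-free wells with enzyme and 100% = wells lacking proteasome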
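Schedule: 30 min plus 25 min, room temperature / Material: human UCH37 within purified proteasomes / Technique: AMC fluorescence intensity at 355/460 nm / Buffer or medium: pH 7.4 Tris-HCl (50 mM) with ovalbumin, ATP-MgCl2, DTT / Controls: wells without proteasome as full block, compound-free enzyme plus substrate as uninhibited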
TDP2 inh: TDP2 (human) inhibition, absorbance primary screen; recombinant TDP2, T5PNP hydrolysis, p-nitrophenol absorbance 415 nm; hit rate 0.34% among 370,000; AID 720702; inhibition, % at 12.8 µM;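 active = inhibition above the mean of all tested compounds plus 3 SD, set per campaign, cut at about 25% in these data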;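 note: 0% = DMSO with enzyme and 100% = buffer with substrate but no TDP2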
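System – recombinant human TDP2 · Quantity – TDP2 enzyme at 120 nM final · Doses – single concentration, 12.8 µM nominal, with 1% DMSO · Incubation – 2 h at 37 °C · Measured by – epi absorbance of p-nitrophenol freed from T5PNP by hydrolysis · Read-out – % inhibition relative to enzyme-containing and enzyme-free wells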
HKDC1 inhibitor: inhibitors of human hexokinase HKDC1. Q2TB90. recombinant HKDC1, G6PDH/diaphorase resazurin coupled fluorescence. inhibition, % at 20 µM. hit rate 0.16% among 340,000. AID 493160;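 active = inhibition above about 35% when tested at 20 µM, limit read from the data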;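 note: plate controls were DMSO wells with enzyme for no effect and DMSO wells lacking enzyme for full effect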
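Material: recombinant HKDC1 hexokinase; Amount: HKDC1 at 5 µg/mL; Medium: Tris pH 8.0 buffer with MgCl2, Tween-20, BSA, BME; Schedule: 90 min reaction incubation at room temperature, dark; Technique: coupled resazurin fluorescence, excitation 525 nm, emission 613 nm.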
GSTO1 counter: blocks human GSTO1 in RBBP9 counter-screen | recombinant GSTO1, activity-based probe fluorescence polarization | inhibition, % at 5.96 µM | hit rate 1.1% among 300,000 | AID 1974;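 active = inhibition above the campaign mean inhibition plus 3 SD, cut at about 35% in these data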;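 note: 0% = GSTO1-1 with DMSO and 100% = wells lacking GSTO1-1 enzyme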
Fh CTSL1 inh: cathepsin L1 inhibition, PFM18AAP counter-screen; recombinant F. hepatica cathepsin L1, Z-Leu-Arg-MCA fluorescence; inhibition, % at 5.96 µM; AID 1906; hit rate 0.49% among 300,000;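 active = inhibition above the mean of all tested compounds plus 3 SD, set per screening campaign, cut at about 17% in these data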;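 note: 0% = plate median of test compound wells and 100% = 1 µM Z-Phe-Ala-diazomethylketone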
Active calls of the source: *; i = inactive; . = no result given. An excerpt weighted towards active compounds, which were near 1.6% of everything screened.

SMILES	PAD4 inh	UCH37 inh	TDP2 inh	HKDC1 inhibitor	GSTO1 counter	Fh CTSL1 inh
CC(C)C(C(=O)C=[N+]=[N-])N1C(=O)c2ccccc2C1=O (centres undefined)	1	5	9	0	7	21*
CC(=O)O[C@H]1C(=O)[C@@]2(C)[C@H]([C@H](OC(=O)c3ccccc3)[C@]3(O)C[C@H](OC(=O)[C@H](O)[C@@H](NC(=O)c4ccccc4)c4ccccc4)C(C)=C1C3(C)C)[C@]1(OC(C)=O)CO[C@@H]1C[C@@H]2O	-1	1	-13	0	-1	19*
O=C(O)/C(=C\c1ccc(Cl)c([N+](=O)[O-])c1)c1ccc(S(=O)(=O)N2CCCCC2)s1	-1	.	-2	6	62*	-2
COc1cccc(NC2c3ccccc3C(=O)N2Cc2ccccc2Cl)c1 (centres undefined)	-1	6	-17	-6	-2	5
CCc1ccc(-c2cn(-c3nc(C)cc(C)n3)c(=N)o2)cc1	2	5	-1	-1	-18	61*
O=C(O)CC1SC(=NN=C2C(=O)Nc3ccccc32)N(c2ccc(O)cc2)C1=O (centres undefined)	.	11	.	.	.	.
COc1ccc(C2/C=C\CN(C(=O)Nc3ccccc3)CC(=O)N2Cc2ccc(F)cc2)cc1 (centres undefined)	2	-1	-1	-5	36*	-2
O=[N+]([O-])c1cc(S(=O)(=O)N2CCCC2)ccc1NN=C1CCCCC1	7	6	-3	-8	-3	2
O=C(O)c1ccccc1N=Nc1c(O)[nH]c2ccc([N+](=O)[O-])cc12	0	13	.	37*	-4	0
O=C(CCCn1c(=O)c2sccc2n(CC(=O)NCc2ccco2)c1=O)NCc1ccco1	1	6	8	4	9	4
Cc1ccc(CNC(=O)c2ccccc2NC(=O)CSc2nnnn2C)cc1	-3	1	10	-3	37*	-1
CCn1cc(C=NN=C2CCC3C4CCc5cc(O)ccc5C4CC[C@]23C)c(C)n1 (some centres undefined)	.	5	.	.	.	.
CCCNS(=O)(=O)c1ccc(CCC(=O)NCc2ccco2)cc1	0	2	3	-8	-2	-3
CN(C)C(CNC(=O)c1ccc([N+](=O)[O-])cc1Cl)c1ccco1 (centres undefined)	-6	-3	9	2	4	19*
O=C1COc2ccc(C(=O)COC(=O)CNC(=O)C3CCCCC3)cc2N1	-6	0	2	-4	4	31*
COc1ccc(C=NNC(=O)CNC(=O)c2ccc(S(=O)(=O)N3CCOCC3)cc2)cc1OC	.	6	.	.	.	.
O=C(OCc1ccccc1)Oc1cncc(C(=O)O)c1	-1	4	-5	-8	35*	-6
COc1ccc(-c2cnc3nc(N=CN(C)C)nn3c2N=CN(C)C)cc1	.	0	.	.	.	.
COc1cccc(NS(=O)(=O)c2cc3c(cc2C)N(C)CCO3)c1	-2	4	1	-3	3	1
CC(O)C(=O)N/N=C/c1cccc2ccccc12 (centres undefined)	.	.	-7	-11	.	.
O=C(NCCO)C(=O)NCC1CCCN1S(=O)(=O)c1cccs1 (centres undefined)	1	1	4	-1	-3	-2
O=C(O)CN1C(=O)/C(=C\c2cn(CC(=O)N3CCOCC3)c3ccccc23)SC1=S	-4	24*	-3	22	2	8
CCN(CC)NC(=O)Nc1ccccc1	-1	6	0	-14	2	-3
C#CCOCCOCCOCCNc1nc(N2CCN(C(=O)[C@H]([C@@H](C)CC)n3cc([C@@H](N)CC(C)C)nn3)CC2)nc(N2CCN(C(=O)[C@H](CCCCN)n3cc([C@@H](N)C(C)CC)nn3)CC2)n1 (some centres undefined)	1	0	.	1	16	31*
CC(NC(=O)Cn1nc(C(F)(F)F)c2c1CCC2)c1ccccc1 (centres undefined)	1	-2	-10	3	14	17*
SMILES	PAD4 inh	UCH37 inh	TDP2 inh	HKDC1 inhibitor	GSTO1 counter	Fh CTSL1 inh
CC(=NNC(=O)c1nn(C)c(C)c1Br)c1cccc(NC(=O)c2ccoc2C)c1	.	-5	.	.	.	.
Fc1cccc(Cl)c1CNc1ccc(N2CCCC2)cc1	4	0	7	9	37*	-6
C(=NN1CCN(Cc2cccc3ccccc23)CC1)c1ccco1	.	2	.	.	.	.
COc1cc(OC)cc(C(=O)NCC(=O)OCC(=O)c2cc(OC)ccc2OC)c1	-3	2	-4	8	3	-18
Cc1ccc(NCN2C(=O)c3ccccc3C2=O)cc1Cl	.	.	8	.	.	.
CCC(Oc1ccc2c(c1)C(=O)CC(C)(C)O2)C(=O)NCCN1CCCCCC1 (centres undefined)	1	i	-18	-8	1	37*
C=CCN1C(=O)/C(=C/c2ccc(OC(C)=O)c(OCC)c2[N+](=O)[O-])SC1=S	.	42*	9	12	.	.
O=C(CNC(=S)NC(=O)c1ccc(Cl)cc1)c1ccccc1	-1	1	-5	-7	2	-1
Nc1nnc(CC(=O)NN=Cc2ccc(-c3cccc(C(=O)O)c3)o2)s1	.	7	.	.	.	.
NC(=O)c1ccc(N=Cc2ccc([N+](=O)[O-])s2)cc1	-2	62*	-1	14	31	11
O=C(NCc1ccco1)/C(=C/C=C/c1ccccc1)NC(=O)c1ccco1	-1	9	2	1	-2	27*
COc1ccc(C(=O)NNC(=S)NC(=O)c2ccc(OC)cc2)cc1	-1	.	0	0	0	-1
Cc1ccc(C(=O)Oc2oc(-c3ccco3)nc2C=Nc2ccc(Cl)cc2)cc1	2	4	2	17	4	21*
O=C(NC1CCCCC1)c1cc([N+](=O)[O-])ccc1N1CCCC1	-2	6	-5	-4	4	34*
COc1ccc2[nH]c3c(=O)n(CCc4ccccc4)cnc3c2c1	-3	-24	8	-5	7	3
Cc1cccc2cc(C=NNC(=O)CN3CCOCC3)c(Cl)nc12	.	-4	.	.	.	.
COc1cccc(OC)c1-c1nn2c(-c3cc(-c4ccccc4)n[nH]3)nnc2s1	-3	.	-2	44*	-28	-1
O=C(O)C(S)C(S)C(=O)O (centres undefined)	2	.	.	-4	64*	-3
O=C1c2ccccc2COc2ccc(O)cc21	5	6	-9	4	24	21*
O=[N+]([O-])c1ccccc1C=NN1CCN(Cc2ccccc2Cl)CC1	.	1	.	.	.	.
COc1cccc2c(SCC(=O)NN=Cc3ccc(O)c(O)c3)cc(C)nc12	.	-40	.	.	.	.
CC(=NNC(=O)c1nn(C)c(C)c1Br)c1ccc(NC(=O)c2ccccc2F)cc1	.	-213	.	.	.	.
CN(C)C=Nc1nc(-c2ccc3ccccc3c2)cs1	.	3	.	.	.	.
Cc1ccc(C(=O)N/N=C/c2ccc(-c3ccccc3[N+](=O)[O-])o2)cn1	-6	.	6	8	37*	0
Cc1cc(C(=O)O)ccc1-n1c(C)cc(C=C2C(=O)c3ccccc3C2=O)c1C	-6	15	1	2	-135	19*
COc1cc(C=NN=Cc2cc(OC)c(O)c(OC)c2)cc(OC)c1O	.	19	.	.	.	.
COC(=O)c1ccc(N2NC(=O)/C(=C/c3cc(OC)c(O)c(OC)c3)C2=O)cc1	0	6	-17	9	37*	12

Screening results deposited in PubChem BioAssay by several laboratories.
